Sampled rows, rich in hits. Any-hit rate of the full collection: about 11%.
WT yeast gro inh: growth inhibition of WT yeast, mitochondrial fusion screen. mitochondrial fusion phenotypic screen, WT strain. inhibition, % at 10 µM. 190,000 tested, 2.1% active. AID 1362; in the data active = inhibition above about 58%; tested in S. cerevisiae
Diaphorase inh: diaphorase inhibition or chemical oxidation counter-screen | AID 1217 | 190,000 tested, 0.69% active | diaphorase resazurin-to-resorufin fluorescence, NADH, 16 min; bacterial (C. kluyveri) enzyme, not human | inhibition, % at 20 µM;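 active = primary screen inhibition at 20 µM above a set limit, cut at about 50% in these data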;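 also: plate controls were DMSO with full reaction for no effect and wells lacking NADH for full effect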
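Test system: diaphorase enzyme from Clostridium kluyveri; amount: diaphorase at 0.14 U/mL in enzyme working solution; detection: fluorescence of resorufin formed from resazurin, Ex 544/Em 590 nm; times: reaction incubation of 16 min at room temperature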
Lmaj promast: Leishmania major promastigote growth inhibition | Leishmania major promastigotes, resazurin fluorescence viability | 200,000 tested, 9% active | inhibition, % at 10 µM;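 also: promastigotes grown with compound for 44 hours at 28 °C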
G6PDH counter: counter-screen for G6PDH assay hits: L. mesenteroides G6PDH inhibition; 200,000 tested, 0.12% active; AID 1020; inhibition, % at 5 µM; Purified L. mesenteroides G6PDH, diaphorase/resazurin coupled fluorescence, 45 min
Diaphorase act: diaphorase activation or chemical reduction counter-screen; 190,000 tested, 0.005% active; Diaphorase/resazurin coupled assay, resorufin fluorescence, 16 min; stronger effect = higher value; 1 = vehicle wells, 0 = NADH-free wells; activation factor at 20 µM;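 active = diaphorase activity raised at least twofold by the compound at 20 µM; inactive = activation factor below 2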
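Assay system: Purified diaphorase enzyme from Clostridium kluyveri | Amount: Enzyme 0.07 U/mL final | Dosing: Compound 20 µM once, DMSO 1% | Timing: 16 min reaction at room temperature | Detection: Fluorescence, excitation 544 nm and emission 590 nm | Evaluation: Higher resorufin formation from activation or reduction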
Active calls of the source: *; nt = no result shown. Rule as the data show it, unless noted: active = inhibition above about 50%; inactive = the rest.

SMILES	WT yeast gro inh	Diaphorase inh	Lmaj promast	G6PDH counter	Diaphorase act
COCCCNCCOc1ccccc1-c1ccccc1	13.2	16.9	47.3	8.5	0.8
CCOC(=O)C1(Cc2cccc(OC)c2)CCN(C/C=C/c2ccccc2)CC1	38.6	15.0	79.9*	11.6	0.8
CCOC(=O)c1c(C)[nH]c(C(=O)CSc2nccc(C)n2)c1C	17.1	5.4	75.3*	-9.6	0.9
O=[N+]([O-])c1ccc(C(=Nc2cccc3ccccc23)N2CCOCC2)cc1	21.4	13.1	2.0	1.8	0.9
OCCNCc1ccc(OCc2ccc(Cl)cc2Cl)cc1	75.4*	2.7	100.5*	12.9	1
CCN(c1ccc2c(c1)OCO2)S(=O)(=O)c1cc(Br)cc2c1N(C(C)=O)CC2	9.6	27.8	33.0	4.8	0.7
CCOC(=O)C1(Cc2ccc(Cl)cc2)CCN(CCCn2cccn2)CC1	3.2	5.8	84.7*	13.2	0.9
COc1ccc(N2CCc3c(C)nc4c(OC)cccc4c32)cc1	-2.2	-0.4	100.1*	-13.4	1
CC1CCN(CCOCCOc2ccccc2-c2ccccc2)CC1	4.3	1.6	82.7*	-2.8	1
COc1ccc(S(=O)(=O)N2CCOCC2)cc1NC(=O)CSc1n[nH]c(C(C)C)n1	-9.1	-13.3	-2.2	-2.0	1.1
CN(C)S(=O)(=O)c1cccc(N2C(=O)CC3(CCCCC3)CC2=O)c1	6.3	0.2	0.4	5.3	1
CC(=O)c1ccccc1OC(=O)CCN1C(=O)c2ccccc2C1=O	1.4	9.5	-5.6	1.8	0.9
COc1ccccc1CN1C[C@@H]2C[C@@H](c3cccc(C)n3)N3CCC[C@@]23C1=O	1.9	4.8	-3.6	9.3	1
COc1cc(CNCc2ccccn2)ccc1OCc1cccc(Cl)c1	-4.6	-25.5	98.8*	3.0	1.3
COCCn1c(SCC(=O)c2c[nH]c3ccccc23)nnc1-c1ccncc1	-6.3	-2.6	82.9*	-18.9	1
O=C(/C=C/c1ccc(S(=O)(=O)N2CCOCC2)cc1)NCc1ccccc1Cl	-15.1	4.2	79.6*	6.1	1
Cc1cc(C)c(NC(=S)NC(NC(=O)c2ccccc2)C(Cl)(Cl)Cl)c(C)c1 (centres undefined)	22.2	7.8	6.8	6.1	0.9
NC(=O)c1nsc(C(=O)N(c2ccccc2)C(C(=O)NCC2CCCO2)c2cccs2)c1N (centres undefined)	-8.6	3.3	72.9*	17.4	1
Nc1nc(-c2ccccn2)nc(N)c1Cc1ccccc1F	1.1	5.3	95.2*	22.0	0.9
O=S1(=O)C=C(Sc2nc3ccccc3s2)c2ccccc21	16.2	17.9	100.3*	5.5	0.8
CN1CC(=O)N(CC(=O)NCc2ccc3c(c2)OCO3)C1=O	8.1	19.4	2.8	2.0	0.8
O=C(COc1ccccc1)NC1CCCCC1	-0.5	9.2	-4.5	5.4	0.9
Cc1c([N+](=O)[O-])c([N+](=O)[O-])nn1CC(=O)N1CCCCC1	-21.6	6.1	34.8	4.0	0.9
CCCCNC(=S)N(C)/N=C/c1sc(N2CCCCC2)nc1-c1cccs1	14.8	17.2	96.0*	3.6	0.8
Cc1nc(/N=C(\N)NC(=O)N2c3ccccc3Sc3ccccc32)nc2ccccc12	13.6	26.4	97.1*	11.6	0.7
SMILES	WT yeast gro inh	Diaphorase inh	Lmaj promast	G6PDH counter	Diaphorase act
CCOC(=O)C1CCN(c2nc(-c3ccc(C)cc3)nc3ccccc23)CC1	71.0*	11.6	48.0	-0.6	0.9
CCN1CCN(CCNC(=O)c2ccc(/C=C3/Sc4ccccc4N(Cc4cccc(Cl)c4)C3=O)cc2)CC1	98.1*	-46.3	100.5*	-3.0	1.5
O=C(CSc1ncccn1)NN=C1CCCCCC1	-2.5	3.8	-7.6	8.9	1
COc1ccc(-c2cc(C(F)F)n3ncc(C(=O)N4CCc5ccccc54)c3n2)cc1	0.8	14.6	29.1	9.0	0.9
CSc1ccccc1NC(=S)N/N=C/c1cccn1Cc1cccc(C)c1	62.9*	3.9	33.1	1.4	1
CCc1ccccc1NC(=S)N(CCCN1CCOCC1)Cc1cccs1	0.8	6.1	7.0	-3.5	0.9
CCOC(=O)N1CCN(C(=O)CC(C(=O)N2CCc3ccccc32)n2ccnc2)CC1 (centres undefined)	1.1	0.7	83.4*	14.3	1
CC1C2CC(C/C2=N/NC(=O)c2cccs2)C1(C)C (centres undefined)	5.5	15.5	95.5*	14.5	0.8
CCOc1ccccc1N1CCN(CC(O)COc2ccc3c(C)cc(=O)oc3c2)CC1 (centres undefined)	12.0	9.9	4.7	-56.1	0.9
Cc1cc2nc(SCC(=O)N(C)C)c3c(c2cc1C)CCCC3	0.6	18.1	92.6*	3.5	0.8
CSc1nncn1/N=C/c1ccc2c(c1)OCO2	64.0*	4.2	-8.0	2.4	1
COc1ccc(Cl)cc1N1C(=O)C2CCCN2C1c1ccc(F)cc1 (centres undefined)	-10.7	1.1	-2.2	-1.8	1
CCCn1c(/C=N/Nc2nc3ccccc3[nH]2)nc2ccccc21	58.1*	15.5	100.4*	1.7	0.8
CSc1ccccc1C(=O)C1CCCN(C(=O)CCN2CCCO2)C1 (centres undefined)	1.6	9.7	-0.6	11.3	0.9
O=C(CCCN1Cc2ccccc2C1)c1ccc(F)cc1	-3.9	6.9	93.0*	-3.0	0.9
CCN(CC)c1ccc(NC(=O)c2ccccc2)cc1S(=O)(=O)Nc1ccccc1OC	18.5	21.9	99.5*	5.8	0.8
CC(=O)c1ccc(Sc2nnnn2-c2ccccc2)c([N+](=O)[O-])c1	-10.2	17.8	100.1*	8.9	0.8
Cc1ccc(/C=C/C(=O)NCc2ccc(S(N)(=O)=O)cc2)o1	-5.1	21.7	-3.4	20.1	0.8
CN1CCN(C(=O)Nc2ccc3c(c2)N(C)C(=O)c2ccccc2S3)CC1	0.2	10.3	98.4*	0.9	0.9
CNC(=S)N/N=C/c1cn(CCOc2cccc(OC)c2)c2ccccc12	55.5	19.8	11.3	-6.2	0.8
CC(=O)c1cccc(NC(=S)NC(=O)CC(C)(C)C)c1	4.2	9.0	5.1	2.0	0.9
Cc1ccc2nc(-c3cccnc3)cc(C(=O)Nc3ccc(F)cc3C)c2c1	20.5	-4.1	15.1	14.8	1
